Seven compounds from ChEMBL document CHEMBL1154008, “Synthesis and in vitro activity of new tetrahydronaphtho[1,2-b]azepine derivatives against Trypanosoma cruzi and Leishmania chagasi parasites” (Bioorg Med Chem Lett, 2009) can be followed below.

Data set [1] concerns Trypanosoma cruzi. Briefly: Antiparasitic activity against Trypanosoma cruzi 320I04 epimastigotes […] after 72 hrs. In kind it is functional, organism-based. Put shortly:
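Free parasite forms (T. cruzi 320I04 epimastigotes; L. chagasi MHOM/BR/74/PP75 promastigotes) exposed to compounds for 72 h at 27 °C. IC50/IC90 taken as the concentrations giving 50% or 90% growth inhibition. Values are representative of one experiment out of three.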

Data set [2] in a line: Selectivity index, ratio of CC50 for human THP1 cells to IC50 for Leishmania chagasi MHOM/BR/74/PP75 promastigotes. In kind it is functional, THP-1. The method, boiled down: (§1)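 SI calculated as Vero CC50 divided by T. cruzi IC50, or THP-1 CC50 divided by L. chagasi IC50. Both values come from 72 h exposures: parasites at 27 °C, mammalian cells at 37 °C with MTT read-out.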

Data set [3] deals with Leishmania chagasi. Description: Antiparasitic activity against Leishmania chagasi MHOM/BR/74/PP75 promastigotes infected in human THP1 cells after 72 hrs. Particulars: MHOM/BR/74/PP75, THP-1, 72 h.
A short description of data set [4]: Cytotoxicity against african green monkey Vero cells after 72 hrs by MTT assay. In kind it is cell-based. Particulars: chlorocebus sabaeus. Put shortly: (§2)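 Vero or transformed THP-1 cells exposed to a 3-fold compound dilution series, in triplicate, for 72 h at 37 °C. Toxicity read by MTT reduction. CC50/CC90 taken as the concentrations killing 50% or 90% of cells. Values are representative of one experiment out of three.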
A general note: Tetrazolium dyes change colour on reduction, which living cells bring about.

A short description of data set [5]: Cytotoxicity against human THP1 cells after 72 hrs by MTT assay. The format is cell-based. Particulars: THP-1 cells. The method, boiled down:
as §2

Data set [6] is described as follows: Selectivity index, ratio of CC50 for african green monkey Vero cells to IC50 for Trypanosoma cruzi 320I04 intracellular amastigotes. The format is functional.
In data set [7] the test system is Trypanosoma cruzi. Description: Antiparasitic activity against Trypanosoma cruzi 320I04 intracellular amastigotes infected in african green monkey Vero cells after 72 hrs. In kind it is functional, organism-based. Particulars: 320I04, Vero.
Data set [8] in a line: Selectivity index, ratio of CC50 for african green monkey Vero cells to IC50 for Trypanosoma cruzi 320I04 epimastigotes. The format is functional. The method, boiled down:
as §1

Usually IC50 stands for the midpoint of a concentration-inhibition curve. Broadly, the IC90 is the concentration needed for an effect of 90%. In general, CC50 refers to the concentration giving 50% cytotoxicity.

The structures appear in SMILES notation.

For the compound `O=[N+]([O-])c1ccccc1[C@@H]1C[C@@H]2Cc3ccc4ccccc4c3N1O2`, the IC50 in data set [1] is 1.4 µM; in data set [3] it was 40.9 µM; in data set [7] it was above 100 µM. Besides, the IC90 in data set [1] was 29.3 µM; in data set [3] it was 209 µM; in data set [7] it was above 100 µM. Moreover, the results for the “Ratio CC50/IC50” value in data set [2], in data set [6] and in data set [8] were above 7.3, below 0.4 and 28.7, respectively. The CC50 at 72 h in data set [4] was 40.2 µM; in data set [5], above 300 µM. Further, the CC90 at 72 h in data set [4] and in data set [5] was above 300 µM throughout.
Regarding `COc1cccc([C@@H]2C[C@@H]3Cc4ccc5ccccc5c4N2O3)c1`, the figures for the IC50 in data set [1], in data set [3] and in data set [7] were 82.7 µM, 16.4 µM and 89.6 µM, respectively. The IC90 was above 300 µM in data set [1], 49.5 µM in data set [3] and above 100 µM in data set [7]. The entries for the “Ratio CC50/IC50” value in data set [2], in data set [6] and in data set [8] were above 18.3, above 3.3 and above 3.6, respectively. In addition, the 50% cytotoxic concentration (CC50) at 72 h in data set [4] and in data set [5] was above 300 µM throughout. Moreover, the CC90 at 72 h in data set [4] and in data set [5] was above 300 µM each time.
`O[C@@H]1Cc2ccc3ccccc3c2N[C@H](c2ccccc2Cl)C1`: the values for the IC50 in data set [1], in data set [3] and in data set [7] were 0.5 µM, 30.6 µM and 10.6 µM, respectively. Also, the figures for the IC90 in data set [1], in data set [3] and in data set [7] were 11 µM, 64.6 µM and above 30 µM, respectively. The “Ratio CC50/IC50” value in data set [2] was 2.2; in data set [6], 9.1; in data set [8], 193. In addition, the CC50 at 72 h came to 96.5 µM in data set [4] and 66.1 µM in data set [5]. Also, the CC90 at 72 h in data set [4] is above 250 µM; in data set [5], above 300 µM.
`Clc1ccc([C@@H]2C[C@@H]3Cc4ccc5ccccc5c4N2O3)c(Cl)c1`: the IC50 in data set [1] was 52.7 µM; in data set [3], 22.1 µM; in data set [7] it was above 250 µM. Moreover, the IC90 in data set [1] was above 250 µM; in data set [3], 45.8 µM; in data set [7], above 250 µM. The “Ratio CC50/IC50” value is above 11.3 in data set [2], below 0.2 in data set [6] and 1 in data set [8]. Moreover, the CC50 at 72 h in data set [4] was 55 µM; in data set [5], above 250 µM. Further, the CC90 at 72 h in data set [4] and in data set [5] was above 250 µM in each case.
Consider `c1ccc([C@@H]2C[C@@H]3Cc4ccc5ccccc5c4N2O3)cc1`, for which the IC50 in data set [1] was 11.5 µM; in data set [3] it was 21.2 µM; in data set [7], above 100 µM. The IC90 was above 350 µM in data set [1], 175 µM in data set [3] and above 100 µM in data set [7]. Moreover, the “Ratio CC50/IC50” value in data set [2] is above 16.5; in data set [6], below 0.7; in data set [8], 6.3. The CC50 at 72 h is 72.9 µM in data set [4] and above 350 µM in data set [5]. Further, the CC90 at 72 h in data set [4] and in data set [5] was above 350 µM in each case.
As to `Cc1cccc([C@@H]2C[C@H](O)Cc3ccc4ccccc4c3N2)c1`, the IC50 was 16.5 µM in data set [1], 41.4 µM in data set [3] and 33.4 µM in data set [7]. For the same compound, the 90% effect concentration (IC90) was 42.7 µM in data set [1], 134 µM in data set [3] and above 30 µM in data set [7]. The “Ratio CC50/IC50” value amounted to 2.2 in data set [2], 2.6 in data set [6] and 5.3 in data set [8]. Moreover, the CC50 at 72 h in data set [4] turned out to be 87.4 µM; in data set [5] it was 89.9 µM. The CC90 at 72 h in data set [4] was above 250 µM; in data set [5], 116 µM.
As to `Clc1ccccc1[C@@H]1C[C@@H]2Cc3ccc4ccccc4c3N1O2`, the IC50 in data set [1] is 100 µM; in data set [3], 184 µM; in data set [7], above 100 µM. Besides, the IC90 is 293 µM in data set [1], above 300 µM in data set [3] and above 100 µM in data set [7]. Further, the “Ratio CC50/IC50” value in data set [2] was above 1.6; in data set [6], below 0.4; in data set [8], 0.4. In addition, the figures for the CC50 at 72 h in data set [4] and in data set [5] were 37.2 µM and above 300 µM, respectively. In addition, the CC90 at 72 h in data set [4] and in data set [5] was above 300 µM in each case.
